Experimental data published in ChEMBL document CHEMBL1122747, “Potential antitumor agents. 42. Structure-activity relationships for acridine-substituted dimethyl phosphoramidate derivatives of 9-anilinoacridine” (J Med Chem, 1984).

Legend:
[1] = system: P388; experiment: Tumor cell selectivity (ILSmax values) was evaluated in vivo for the percentage increase in life span of treated animals over that of P388 tumor bearing untreated control animals; h=ILS of >50% could not be obtained at any dose level; format: functional, organism-based; conditions: Mus musculus
Procedure, shortened: (§1)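 F1 (DBA/2J × C57BlJ) mice, 19-21 g, either sex, inoculated with 10^6 P388 leukemia cells on day 0. Drug given ip in 0.1 mL 30% aqueous ethanol on days 1, 5 and 9, as a solution or, at highest doses, as a sonicated suspension. Doses stepped down from a toxic level at 0.67-fold intervals. Groups of six mice; ILS relative to 20-30 controls. OD is the highest nonacutely toxic daily dose.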

[2] = Lipophilicity (Rm) (liquid chromatography); format: physicochemical
Procedure, shortened: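 Rm is measured for drug cations at pH 2 by liquid-liquid chromatography on a cellulose support.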

[3] = system: L1210; experiment: In vitro test for 50% reduction of cell number (of control) after 70 hr incubation with cultures of murine L1210 leukemia cells; format: functional; conditions: Mus musculus, L1210, 70 h; read-out: ID50 (the source's name)
[4] = system: P388; experiment: Dose of drug needed to provide a percentage increase in life span of tumor-bearing mice in vivo of […]% compared to untreated controls after inoculation of 10e6 P388 leukemia cells; h=ILS of >50% could not be obtained at any dose level; format: functional, organism-based; conditions: Mus musculus
[5] = Binding affinity towards poly[d(A-T)] (fluorometric method); format: ADME
Procedure, shortened: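 Log R for binding to poly[d(A-T)] measured fluorometrically, corrected for quenching.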

[6] = system: P388; experiment: In vivo inhibition of P388 in mice for optimal (highest nonacutely toxic) dose (OD); format: functional, Mus musculus; procedure, shortened: as §1
[7] = system: P388; experiment: Tumor cell selectivity (ILSmax values) was evaluated in vivo for the percentage increase in life span of treated animals over that of P388 tumor bearing untreated control animals; h=ILS of >20% could not be obtained at any dose level; format: functional, organism-based; conditions: Mus musculus; procedure, shortened: as §1

| Rm [2] | IC50 [3] | Log K [5] | Structure (SMILES) | Activity [1] | D50 [4] | OD [6] | Activity [7] |
| --- | --- | --- | --- | --- | --- | --- | --- |
| -0.2 | > 2200 nM | 5.3 | CS(=O)(=O)Nc1ccc(Nc2c3ccccc3nc3cc(S(C)(=O)=O)ccc23)cc1 | ILS not obtained | ILS not obtained | 150 mg/kg/day |  |
| 0.15 | 3800 nM | 5.62 | CS(=O)(=O)Nc1ccc(Nc2c3ccccc3nc3ccc(Cl)cc23)cc1 | ILS not obtained | ILS not obtained | 150 mg/kg/day |  |
| -0.04 | 2500 nM | 6 | COc1ccc2nc3ccccc3c(Nc3ccc(NS(C)(=O)=O)cc3)c2c1 |  | ILS not obtained | 150 mg/kg/day | ILS not obtained |

| Structure (SMILES) | Rm [2] | IC50 [3] | Log K [5] | Activity [1] | D50 [4] | OD [6] | Activity [7] |
| --- | --- | --- | --- | --- | --- | --- | --- |
| COP(=O)(Nc1ccc(Nc2c3ccccc3nc3ccc(Cl)cc23)cc1)OC | 0.37 | 900 nM | 6.17 | ILS not obtained | ILS not obtained | 100 mg/kg/day |  |
